Data as given in PMC7444767 (British Journal of Clinical Pharmacology, 2020).

Experiments:
[1] = test system: peripheral blood B‐cell populations; assay: Peripheral blood B-cell subsets; format: in vivo, human; conditions: MAD part
Procedure, shortened: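 Double-blind, placebo-controlled multiple-ascending-dose part in healthy adults aged 18–55 y (BMI 18–32 kg m−2), randomised 3:1 to test compound or placebo. Oral dosing once daily for 14 days at 0.3, 1, 3 or 10 mg, with 14 days of post-dosing follow-up. Peripheral blood B-cell subsets measured and summarised with descriptive statistics.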

[2] = test system: murine models of collagen‐ and collagen antibody–induced arthritis; conditions: administered orally once daily (QD); both arthritis models; cited from earlier work
EGFR kinases = conditions: cited from earlier work
healthy participants = assay: Safety assessment; format: in vivo, human; conditions: for Dizziness / Dysmenorrhoea / Headache / Myalgia / Nausea / Oral herpes / Rash / Tension headache / Throat irritation / Upper respiratory tract infection: all branebrutinib doses
[3] = Plasma pharmacokinetics by validated LC–MS/MS; format: in vivo, human; conditions: for AUC(0-inf) / Cmax / half-life / Tmax / Vd/F: human, plasma; for AUC(0-inf): GM AUCinf; for Cmax: GM Cmax; for Tmax: Median Tmax
[4] = test system: serum immunoglobulin levels; assay: Serum immunoglobulins; format: in vivo, human; conditions: both parts (SAD and MAD)
Procedure, shortened: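 Healthy adults aged 18–55 y, randomised 3:1 to test compound or placebo, double-blind. Single-ascending-dose part: one oral dose of 0.3, 1, 3, 10 or 30 mg (n = 6 each; placebo n = 10). Multiple-ascending-dose part: oral dosing daily for 14 days at 0.3–10 mg. Serum immunoglobulins measured in both parts and summarised descriptively.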

[5] = preclinical studies; cited from earlier work
BTK = conditions: cited from earlier work
[6] = target: Bruton's tyrosine kinase (BTK) (Homo sapiens, UniProt Q06187); assay: BTK occupancy in blood by immunocapture LC–MS/MS; format: in vivo; conditions: for Time at which BTK occupancy reached steady state: MAD
Bruton's tyrosine kinase (BTK), sequence (Q06187 whole entry, the tested form may be a part): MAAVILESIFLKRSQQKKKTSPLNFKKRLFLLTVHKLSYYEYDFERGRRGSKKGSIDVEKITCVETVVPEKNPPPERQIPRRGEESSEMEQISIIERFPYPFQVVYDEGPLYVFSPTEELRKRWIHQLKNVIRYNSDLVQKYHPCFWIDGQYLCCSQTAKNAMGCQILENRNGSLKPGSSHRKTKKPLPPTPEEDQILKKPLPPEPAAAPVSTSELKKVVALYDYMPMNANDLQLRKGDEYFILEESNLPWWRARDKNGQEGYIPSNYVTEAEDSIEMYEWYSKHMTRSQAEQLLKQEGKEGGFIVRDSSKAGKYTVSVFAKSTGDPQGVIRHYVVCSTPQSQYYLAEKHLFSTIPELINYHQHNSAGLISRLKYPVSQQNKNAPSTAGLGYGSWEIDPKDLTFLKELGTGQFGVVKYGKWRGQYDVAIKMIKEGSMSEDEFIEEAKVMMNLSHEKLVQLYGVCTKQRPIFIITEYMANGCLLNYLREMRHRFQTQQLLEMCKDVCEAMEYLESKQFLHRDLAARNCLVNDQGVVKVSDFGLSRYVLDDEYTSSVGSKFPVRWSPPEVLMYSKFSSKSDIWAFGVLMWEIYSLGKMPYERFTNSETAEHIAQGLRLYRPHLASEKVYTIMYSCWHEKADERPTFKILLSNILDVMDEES
Procedure, shortened: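 Healthy volunteers in SAD and MAD parts (MAD doses 0.3–10 mg). Whole blood in ACD-A was lysed at once in buffer with protease inhibitor and a Cys481-reactive quencher, shaken 1 h at room temperature, and stored ≤−70°C. Anti-BTK bead immunocapture, on-bead trypsin digest, and LC–MS/MS of drug- or quencher-bound Cys481 peptide (residues 467–487). Occupancy = DB/(DB+QB)×100, and total BTK was also derived.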

[7] = oral, 0.3 mg, JMAD part (day 14), 0.3 mg QD, n = 6
[8] = oral, 0.3 mg, MAD part (day 14), 0.3 mg QD, n = 6
[9] = oral, 1 mg, MAD part (day 14), 1 mg QD, n = 6
[10] = oral, 1 mg, SAD part (day 1), 1 mg, n = 6
[11] = oral, 3 mg, JMAD part (day 14), 3 mg QD, n = 6
[12] = oral, 3 mg, MAD part (day 14), 3 mg QD, n = 6
[13] = oral, 3 mg, SAD part (day 1), 3 mg, n = 6
[14] = oral, 10 mg, JMAD part (day 14), 10 mg QD, n = 6
[15] = oral, 10 mg, MAD part (day 14), 10 mg QD, n = 5
[16] = oral, 10 mg, SAD part (day 1), 10 mg, n = 6
[17] = oral, 30 mg, SAD part (day 1), 30 mg, n = 6

CC#CC(=O)N[C@H]1CCCN(c2c(F)cc(C(N)=O)c3[nH]c(C)c(C)c23)C1 [Branebrutinib]
Effect on peripheral blood B‐cell populations [1]: no obvious effect
Doses at which maximal efficacy was observed [2]: ≥ 0.5 mg/kg
Activity against EGFR kinases (EGFR kinases; in vitro assessment): lacks activity
Dizziness (healthy participants; JMAD part, n = 18): 0 (0.0) n (%)
Dysmenorrhoea (healthy participants; JMAD part, n = 18): 2 (11.1) n (%)
Headache (healthy participants; JMAD part, n = 18): 1 (5.6) n (%)
Myalgia (healthy participants; JMAD part, n = 18): 0 (0.0) n (%)
Nausea (healthy participants; JMAD part, n = 18): 0 (0.0) n (%)
Oral herpes (healthy participants; JMAD part, n = 18): 0 (0.0) n (%)
Rash (healthy participants; JMAD part, n = 18): 0 (0.0) n (%)
Tension headache (healthy participants; JMAD part, n = 18): 0 (0.0) n (%)
Throat irritation (healthy participants; JMAD part, n = 18): 0 (0.0) n (%)
Upper respiratory tract infection (healthy participants; JMAD part, n = 18): 0 (0.0) n (%)
Serious AE (psychosis) leading to study discontinuation, number (healthy participants; MAD part, 10‐mg cohort, Day 10, considered not related to study drug): 1
Any AE (healthy participants; MAD part, QD 14 days, all branebrutinib doses 0.3-10 mg, n = 24): 17 (70.8) n (%)
Dizziness (healthy participants; MAD part, n = 24): 0 (0.0) n (%)
Dysmenorrhoea (healthy participants; MAD part, n = 24): 0 (0.0) n (%)
Headache (healthy participants; MAD part, n = 24): 8 (33.3) n (%)
Myalgia (healthy participants; MAD part, n = 24): 0 (0.0) n (%)
Nausea (healthy participants; MAD part, n = 24): 2 (8.3) n (%)
Oral herpes (healthy participants; MAD part, n = 24): 3 (12.5) n (%)
Rash (healthy participants; MAD part, n = 24): 0 (0.0) n (%)
Tension headache (healthy participants; MAD part, n = 24): 2 (8.3) n (%)
Throat irritation (healthy participants; MAD part, n = 24): 0 (0.0) n (%)
Upper respiratory tract infection (healthy participants; MAD part, n = 24): 4 (16.7) n (%)
Dizziness (healthy participants; SAD part, n = 30): 3 (10.0) n (%)
Dysmenorrhoea (healthy participants; SAD part, n = 30): 2 (6.7) n (%)
Headache (healthy participants; SAD part, n = 30): 4 (13.3) n (%)
Myalgia (healthy participants; SAD part, n = 30): 2 (6.7) n (%)
Nausea (healthy participants; SAD part, n = 30): 2 (6.7) n (%)
Oral herpes (healthy participants; SAD part, n = 30): 1 (3.3) n (%)
Rash (healthy participants; SAD part, n = 30): 2 (6.7) n (%)
Tension headache (healthy participants; SAD part, n = 30): 0 (0.0) n (%)
Throat irritation (healthy participants; SAD part, n = 30): 2 (6.7) n (%)
Upper respiratory tract infection (healthy participants; SAD part, n = 30): 3 (10.0) n (%)
Any AE (healthy participants; SAD part, single dose, all branebrutinib doses 0.3-30 mg, n = 30): 18 (60.0) n (%)
Dose‐related trend in AEs (healthy participants; across both parts of the trial): no dose‐related trend
Tolerability (healthy participants; single or multiple doses in healthy participants): well tolerated
GM CLT/F (apparent total body clearance) ([3]; JMAD part (day 14), 0.3 mg QD, n = 5): 94.0 (n = 5) L/hr
GM CLT/F (apparent total body clearance) ([3]; JMAD part (day 14), 3 mg QD, n = 6): 109 (n = 6) L/hr
GM CLT/F (apparent total body clearance) ([3]; JMAD part (day 14), 10 mg QD, n = 6): 72.2 (n = 6) L/hr
GM CLT/F (apparent total body clearance) ([3]; MAD part (day 14), 0.3 mg QD, n = 5): 81.3 (n = 5) L/hr
GM CLT/F (apparent total body clearance) ([3]; MAD part (day 14), 1 mg QD, n = 6): 95.5 (n = 6) L/hr
GM CLT/F (apparent total body clearance) ([3]; MAD part (day 14), 3 mg QD, n = 6): 98.1 (n = 6) L/hr
GM CLT/F (apparent total body clearance) ([3]; MAD part (day 14), 10 mg QD, n = 5): 99.5 (n = 5) L/hr
Accumulation following administration of multiple doses ([3]; MAD, QD 14 days): No accumulation
GM CLT/F (apparent total body clearance) ([3]; SAD part (day 1), 0.3 mg single oral dose, n = 6): 126 L/h
GM CLT/F (apparent total body clearance) ([3]; SAD part (day 1), 1 mg, n = 6): 124 L/h
GM CLT/F (apparent total body clearance) ([3]; SAD part (day 1), 3 mg, n = 6): 122 L/h
GM CLT/F (apparent total body clearance) ([3]; SAD part (day 1), 10 mg, n = 6): 99.6 L/h
GM CLT/F (apparent total body clearance) ([3]; SAD part (day 1), 30 mg, n = 6): 106 L/h
Time to drop to undetectable plasma levels ([3]; after single or multiple doses): ≤ 24 h
AUC(0-inf) ([3]; oral, 0.3 mg, JMAD part (day 14), 0.3 mg QD, n = 5): 0.0032 µg·h/mL
AUC(0-inf) ([3]; oral, 0.3 mg, MAD part (day 14), 0.3 mg QD, n = 5): 0.0037 µg·h/mL
Cmax [3, 7]: 0.002 µg/mL
Cmax [3, 8]: 0.0022 µg/mL
half-life ([3]; oral, 0.3 mg, Mean t1/2, JMAD part (day 14), 0.3 mg QD, n = 5): 54.6 min
half-life ([3]; oral, 0.3 mg, Mean t1/2, MAD part (day 14), 0.3 mg QD, n = 5): 78 min
Tmax [3, 7]: 30 min
Tmax [3, 8]: 60 min
Vd/F ([3]; oral, 1 mg): 255 L
AUC(0-inf) [3, 9]: 0.0105 µg·h/mL
AUC(0-inf) [3, 10]: 0.0081 µg·h/mL
Cmax [3, 9]: 0.0059 µg/mL
Cmax [3, 10]: 0.0046 µg/mL
half-life ([3]; oral, 1 mg, Mean t1/2, MAD part (day 14), 1 mg QD, n = 6): 99.6 min
half-life ([3]; oral, 1 mg, Mean t1/2, SAD part (day 1), 1 mg, n = 6): 95.4 min
Tmax [3, 9]: 30 min
Tmax [3, 10]: 30 min
Vd/F ([3]; oral, 3 mg): 304 L
AUC(0-inf) [3, 11]: 0.0274 µg·h/mL
AUC(0-inf) [3, 12]: 0.0306 µg·h/mL
AUC(0-inf) [3, 13]: 0.0245 µg·h/mL
Cmax [3, 11]: 0.0163 µg/mL
Cmax [3, 12]: 0.0178 µg/mL
Cmax [3, 13]: 0.0142 µg/mL
half-life ([3]; oral, 3 mg, Mean t1/2, JMAD part (day 14), 3 mg QD, n = 6): 90.6 min
half-life ([3]; oral, 3 mg, Mean t1/2, MAD part (day 14), 3 mg QD, n = 6): 98.4 min
half-life ([3]; oral, 3 mg, Mean t1/2, SAD part (day 1), 3 mg, n = 6): 104 min
Tmax [3, 11]: 30 min
Tmax [3, 12]: 30 min
Tmax [3, 13]: 48 min
Vd/F ([3]; oral, 10 mg): 221 L
AUC(0-inf) [3, 14]: 0.139 µg·h/mL
AUC(0-inf) [3, 15]: 0.101 µg·h/mL
AUC(0-inf) [3, 16]: 0.1 µg·h/mL
Cmax [3, 14]: 0.0972 µg/mL
Cmax [3, 15]: 0.0605 µg/mL
Cmax [3, 16]: 0.0666 µg/mL
half-life ([3]; oral, 10 mg, Mean t1/2, JMAD part (day 14), 10 mg QD, n = 6): 102 min
half-life ([3]; oral, 10 mg, Mean t1/2, MAD part (day 14), 10 mg QD, n = 5): 104 min
half-life ([3]; oral, 10 mg, Mean t1/2, SAD part (day 1), 10 mg, n = 6): 93.6 min
Tmax [3, 14]: 30 min
Tmax [3, 15]: 30 min
Tmax [3, 16]: 30 min
Vd/F ([3]; oral, 30 mg): 245 L
AUC(0-inf) [3, 17]: 0.282 µg·h/mL
Cmax [3, 17]: 0.179 µg/mL
half-life ([3]; oral, 30 mg, Mean t1/2, SAD part (day 1), 30 mg, n = 6): 97.8 min
Tmax [3, 17]: 30 min
Vd/F ([3]; po, 0.3 mg): 216 L
Trough observed concentrations ([3]; multiple doses, LLOQ 0.100 ng mL^−1): below the LLOQ
Systemic exposure vs dose ([3]; single or multiple doses): dose‐proportional
Effect on serum immunoglobulin levels [4]: no obvious effect
Brain penetration [5]: < 5 % of plasma concentration
Selectivity for BTK over 4 related Tec family kinases (BTK): < 5000 fold
Selectivity for BTK over 240 other kinases (BTK): > 5000 fold
Time at which BTK occupancy reached steady state ([6]; 0.3‐mg dose group): 14 days
Time at which BTK occupancy reached steady state ([6]; 10‐mg dose group): 1 days
Doses projected to be efficacious (BTK occupancy >90% at steady state) ([6]; at steady state, QD): ≥ 1 mg

C=CC(=O)N1CCC[C@@H](n2nc(-c3ccc(Oc4ccccc4)cc3)c3c(N)ncnc32)C1 [ibrutinib, reference compound]
Inhibition of the EGFR family of kinases (EGFR kinases): potent irreversible inhibitor
